{"source": "ChEMBL document CHEMBL1914330", "about": "(Eur J Med Chem, 2011)", "key": {"CCRF-CEM [1]": {"system": "CCRF-CEM", "experiment": "Ratio of IC50 for vinblastine-resistant human CEM/VBL100 cells to IC50 for human CEM cells", "type": "functional"}, "HeLa [2]": {"system": "HeLa", "experiment": "Induction of cell cycle arrest at G2/M phase in human HeLa cells assessed as decrease in cyclin B1 expression at 0.25 to 5 uM after 48 hrs by Western blot analysis", "type": "functional, cell-based", "summary_of_the_method": "(§1)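 HeLa cells treated for 24 or 48 h were washed in cold PBS and lysed on ice for 30 min. Lysates were cleared at 15,000 × g, run on SDS-PAGE and blotted. Membranes were probed 2 h at room temperature with antibodies to the target protein, then peroxidase secondary and ECL. Blots were reprobed for β-actin as loading control.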"}, "HeLa [3]": {"system": "HeLa", "experiment": "Induction of cell cycle arrest at G2/M phase in human HeLa cells assessed as decrease in Cdc25C expression at 0.25 to 5 uM after 24 hrs by Western blot analysis", "type": "functional, cell-based", "summary_of_the_method": "as §1"}, "[4]": {"experiment": "Inhibition of bovine brain tubulin polymerization after 20 mins by turbidimetry", "design": "species or system Bos taurus", "summary_of_the_method": "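Purified bovine brain tubulin at 10 µM was preincubated with compound in glutamate buffer at 30 °C, then cooled to 0 °C and GTP added. Samples were warmed to 30 °C in a recording spectrophotometer and assembly followed by turbidity.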"}, "[5]": {"experiment": "Antiproliferative activity against human taxol-resistant A549-T12 cells after 72 hrs by MTT assay", "type": "functional, cell-based", "settings": "A549, 72 h", "summary_of_the_method": "(§2)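 Cells seeded at 8 × 10³ per well in complete medium and exposed to a range of compound concentrations at 37 °C for 72 h. Viability read by MTT test. IC50 taken as the concentration inhibiting proliferation by 50%.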"}, "HeLa [6]": {"system": "HeLa", "experiment": "Induction of cell cycle arrest at G2/M phase in human HeLa cells assessed as partial recovery in Cdc2 phosphorylation at Tyr15 at 0.25 to 5 uM after 48 hrs by Western blot analysis", "type": "functional, cell-based", "summary_of_the_method": "as §1"}, "HeLa [7]": {"system": "HeLa", "experiment": "Induction of apoptosis in human HeLa cells assessed as decrease in Bcl2 protein expression at 0.25 to 0.5 uM after 48 hrs by Western blot analysis", "type": "functional, cell-based", "summary_of_the_method": "as §1"}, "HeLa [8]": {"system": "HeLa", "experiment": "Cell cycle arrest in human HeLa cells assessed as decrease in cell accumulation in S phase at 0.5 uM after 24 hrs by propidium iodide staining-based flow cytometry", "type": "functional", "summary_of_the_method": "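HeLa cells treated for 24 h over 0.06–0.5 µM. Cells fixed in ice-cold 70% ethanol, lysed with buffer containing RNase A and 0.1% Triton X-100, and stained with PI. DNA content read by flow cytometry, including the sub-G1 fraction. Mean ± SEM of three independent experiments.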"}, "A549 [9]": {"system": "A549", "experiment": "Antiproliferative activity against human A549 cells after 72 hrs by MTT assay", "type": "functional, cell-based", "settings": "A549, 72 h", "summary_of_the_method": "as §2"}, "HeLa [10]": {"system": "HeLa", "experiment": "Induction of apoptosis in human HeLa cells assessed as ROS production at 0.25 to 5 uM after 24 to 48 hrs by hydroethidine-staining-based flow cytometric analysis", "type": "functional, cell-based", "summary_of_the_method": "(§3)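 HeLa cells treated 24 or 48 h, trypsinized and resuspended in HBSS containing HE (2.5 µM) or H₂DCFDA (0.1 µM). Incubated 10 min at 37 °C, resuspended in HBSS, and ROS read by flow cytometry. Mean ± SEM of three independent experiments.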"}, "HeLa [11]": {"system": "HeLa", "experiment": "Induction of apoptosis in human HeLa cells assessed as loss of mitochondrial membrane potential at 0.25 to 5 uM by JC1 staining-based flow cytometric analysis", "type": "functional, cell-based", "settings": "TDE = time-dependent effect", "summary_of_the_method": "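After 24 or 48 h treatment, HeLa cells were trypsinized and resuspended in HBSS with JC-1 (1 µM). Incubated 10 min at 37 °C, washed, and read by flow cytometry for red (590 nm) aggregate versus green (530 nm) monomer. Mean ± SEM of three experiments.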"}, "[12]": {"experiment": "Antiproliferative activity against human vinblastine-resistant CEM/VBL100 cells after 72 hrs by MTT assay", "type": "functional, cell-based", "settings": "CEM/VBL100, 72 h", "summary_of_the_method": "as §2"}, "HT-29 [13]": {"system": "HT-29", "experiment": "Cytotoxicity against human HT-29 cells", "type": "functional, cell-based"}, "LoVo [14]": {"system": "LoVo", "experiment": "Ratio of IC50 for doxorubicin-resistant human LoVo cells to IC50 for human LoVo cells", "type": "functional"}, "CCRF-CEM [15]": {"system": "CCRF-CEM", "experiment": "Antiproliferative activity against human CEM cells after 72 hrs by MTT assay", "type": "functional, cell-based", "summary_of_the_method": "as §2"}, "HeLa [16]": {"system": "HeLa", "experiment": "Antiproliferative activity against human HeLa cells after 2 days by coulter counter analysis", "type": "functional, cell-based", "settings": "48 h", "summary_of_the_method": "(§4)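 Cells suspended at 300,000–500,000 cells/mL and mixed 1:1 with diluted compound. Incubated at 37 °C for two days, then counted with a Coulter counter. IC50 is the concentration inhibiting proliferation by 50%, as mean ± SE from dose-response curves of at least three independent experiments.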"}, "LoVo [17]": {"system": "LoVo", "experiment": "Antiproliferative activity against doxorubicin-resistant human LoVo cells after 72 hrs by MTT assay", "type": "functional, cell-based", "summary_of_the_method": "as §2"}, "HeLa [18]": {"system": "HeLa", "experiment": "Induction of cell cycle arrest at G2/M phase in human HeLa cells assessed as increase in cyclin B1 expression at 0.25 to 5 uM after 24 hrs by Western blot analysis", "type": "functional, cell-based", "summary_of_the_method": "as §1"}, "HeLa [19]": {"system": "HeLa", "experiment": "Induction of apoptosis in human HeLa cells assessed as accumulation of late apoptotic cells after 48 hrs by Annexin-V-FITC/propidium iodide staining-based flow cytometric analysis", "type": "functional, cell-based", "summary_of_the_method": "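HeLa cells treated for 24 or 48 h, then labelled with annexin-V-FITC and PI. Analysed by flow cytometry with excitation at 488 nm and emission at 525 nm (FITC) and 585 nm (PI). Quadrants scored as live, early apoptotic, late apoptotic or necrotic. Mean ± SEM of four independent experiments.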"}, "Mus musculus [20]": {"system": "Mus musculus", "experiment": "Toxicity in nude BALB/c mouse xenografted with human HT-29 cells assessed as organism mortality at 100 mg/kg, ip administered 3 times per week for 1 week measured on day 7", "type": "organism-based", "design": "dose 100 mg/kg, route intraperitoneal", "settings": "in vivo, 168 h", "summary_of_the_method": "(§5)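 HT-29 cells in log phase, suspended at 1 × 10⁷ cells/mL in serum-free RPMI 1640, 0.2 mL injected subcutaneously into the back of nude mice. At about 300 mm³, mice were randomised to vehicle or treatment groups (six per group). The compound was given in DMSO by i.p. injection at 0.01 mL/g body weight. Body weight was recorded on set days; mice were euthanised after 23 days.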"}, "L1210": {"system": "L1210", "experiment": "Antiproliferative activity against mouse L1210 cells after 2 days by coulter counter analysis", "type": "functional, cell-based", "settings": "L1210, 48 h", "summary_of_the_method": "as §4"}, "HT-29 [21]": {"system": "HT-29", "experiment": "Antitumor activity against human HT-29 cells xenografted in BALB/c nude mouse assessed as reduction in tumor mass at 100 mg/kg, ip administered 3 times per week for 1 week", "type": "functional, organism-based", "design": "dose 100 mg/kg"}, "HeLa [22]": {"system": "HeLa", "experiment": "Induction of apoptosis in human HeLa cells assessed as ROS production at 0.25 to 5 uM after 24 to 48 hrs by H2-DCFDA-staining-based flow cytometric analysis", "type": "functional, cell-based", "summary_of_the_method": "as §3"}, "HeLa [23]": {"system": "HeLa", "experiment": "Induction of apoptosis in human HeLa cells assessed as caspase-3 activation at 0.25 to 5 uM by flow cytometry", "settings": "TDE = time-dependent effect"}, "MOLT-4": {"system": "MOLT-4", "experiment": "Antiproliferative activity against human MOLT4 cells after 2 days by coulter counter analysis", "type": "functional, cell-based", "settings": "MOLT-4, 48 h"}, "FM3A": {"system": "FM3A", "experiment": "Antiproliferative activity against mouse FM3A cells after 2 days by coulter counter analysis", "type": "functional, cell-based", "settings": "48 h"}, "Mus musculus [24]": {"system": "Mus musculus", "experiment": "Toxicity in BALB/c nude mouse xenografted with human HT-29 cells assessed as organism mortality at 100 mg/kg, ip administered 3 times per week for 1 week measured on day 19", "type": "organism-based", "design": "dose 100 mg/kg, route intraperitoneal", "settings": "in vivo, 168 h", "summary_of_the_method": "as §5"}, "A549 [25]": {"system": "A549", "experiment": "Ratio of IC50 for taxol-resistant human A549-T12 cells to IC50 for human A549 cells", "type": "functional"}}, "note": "Activity calls are given as the source filed them. No cut-off for these calls is given here.", "data": [{"compound": "COc1cc(C(=O)c2sc(N3CCCC3)nc2N)cc(OC)c1OC", "values": [{"measurement": "Ratio IC50", "setting": "CCRF-CEM [1]", "result": 0.2}, {"measurement": "Activity", "setting": "HeLa [2]", "result": "inactive"}, {"measurement": "Activity", "setting": "HeLa [3]", "result": "Active"}, {"measurement": "IC50", "setting": "[4]", "result": 1300, "unit": "nM"}, {"measurement": "IC50", "setting": "[5]", "result": 160, "unit": "nM"}, {"measurement": "Activity", "setting": "HeLa [6]", "result": "inactive"}, {"measurement": "Activity", "setting": "HeLa [7]", "result": "Active"}, {"measurement": "Activity", "setting": "HeLa [8]", "result": "Active"}, {"measurement": "IC50", "setting": "A549 [9]", "result": 37, "unit": "nM"}, {"measurement": "Activity", "setting": "HeLa [10]", "result": "Active"}, {"measurement": "Activity", "setting": "HeLa [11]", "result": "tde"}, {"measurement": "IC50", "setting": "[12]", "result": 10, "unit": "nM"}, {"measurement": "IC50", "setting": "HT-29 [13]", "result": 20, "unit": "nM"}, {"measurement": "Ratio IC50", "setting": "LoVo [14]", "result": 4.3}, {"measurement": "IC50", "setting": "CCRF-CEM [15]", "result": 20, "unit": "nM"}, {"measurement": "IC50", "setting": "HeLa [16]", "result": 340, "unit": "nM"}, {"measurement": "IC50", "setting": "LoVo [17]", "result": 430, "unit": "nM"}, {"measurement": "Activity", "setting": "HeLa [18]", "result": "Active"}, {"measurement": "Activity", "setting": "HeLa [19]", "result": "Active"}, {"measurement": "Activity", "setting": "Mus musculus [20]", "result": "Toxic"}, {"measurement": "IC50", "setting": "L1210", "result": 370, "unit": "nM"}, {"measurement": "Activity", "setting": "HT-29 [21]", "result": "Active"}, {"measurement": "Activity", "setting": "HeLa [22]", "result": "Active"}, {"measurement": "Activity", "setting": "HeLa [23]", "result": "tde"}, {"measurement": "IC50", "setting": "MOLT-4", "result": 260, "unit": "nM"}, {"measurement": "IC50", "setting": "FM3A", "result": 180, "unit": "nM"}, {"measurement": "Activity", "setting": "Mus musculus [24]", "result": "Toxic"}, {"measurement": "Ratio IC50", "setting": "A549 [25]", "result": 4.3}]}]}
